In ChEMBL document CHEMBL1121405, “Antihypertensive indole derivatives of phenoxypropanolamines with beta-adrenergic receptor antagonist and vasodilating activity” (1980):

Assays:
Rattus norvegicus [1] = assay: Vasodilator activity in ganglion blocked rats. Values denote percent change in mean arterial blood pressure 30 minutes after dosing rats at 3 mg/kg intravenously; type: functional; settings: route intravenous
In short: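 Male Wistar rats (275-450 g), urethane 800 mg/kg plus chloralose 60 mg/kg ip, then chlorisondamine 2.5 mg/kg ip for ganglion block. Angiotensin II infused iv at 0.25 or 0.35 μg/min to a new steady pressure. Drug given iv over 3 min; femoral mean arterial pressure recorded at 30 min as % change ± SEM.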

Rattus norvegicus [2] = assay: Antihypertensive activity in spontaneously hypertensive rats after peroral administration; type: functional
In short: (§1)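 SHR, 3-day test. After about 20 min prewarming at 37 °C, indirect systolic pressure by tail cuff at 0 (control), 22, 24, 26 and 46 h. Oral dosing at 0 and 22 h, at 100 mg/kg unless footnoted otherwise. Groups of five rats; maximum mean fall from the control reading is rated in bands (<25, 25-34, 35-44, ≥45 mmHg).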

Rattus norvegicus [3] = assay: Antihypertensive activity in spontaneously hypertensive rats after peroral administration,; type: functional; in short: as §1
Rattus norvegicus [4] = species on record: Rattus norvegicus; assay: Intrinsic sympathomimetic action in reserpinized rats; type: functional
In short: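 Reserpinized rats given 0.3 mg/kg iv. Read-out is increase in heart rate (bpm), mean ± SEM, n = 3-6.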

[5] = molecular target: T1, Adrenergic receptor beta (Rattus norvegicus) (UniProt P18090+P10608+P26255); assay: The compound was tested for beta-adrenergic receptor blockade activity in conscious normotensive rats at a dose of 2 mg/kg; type: functional, organism-based; set-up: dose 2 mg/kg
[6] = molecular target: T1, Adrenergic receptor beta (Rattus norvegicus); assay: Beta-adrenergic receptor blockade activity in conscious normotensive rats at a dose of 0.5 mg/kg; type: functional, organism-based; set-up: dose 0.5 mg/kg
Rattus norvegicus [7] = assay: The compound was tested for antihypertensive activity in spontaneously hypertensive rats after peroral administration. Activity value is 35-44 mmHg; type: functional; in short: as §1
Rattus norvegicus [8] = assay: The compound was tested for antihypertensive activity in spontaneously hypertensive rats after peroral administration, dosed at 30 mg/kg; type: functional; settings: route oral
In short: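 Conscious spontaneously hypertensive rats, groups of five per compound. Given orally at 0 and 22 h. Before tail-cuff readings, rats were prewarmed to 37 °C for about 20 min. Indirect systolic pressure was read at 0 (control), 22, 24, 26 and 46 h. Activity was scored from the maximum mean fall from control: under 25 mmHg (±), 25-34 (+), 35-44 (++), 45 mmHg and over (+++).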

Rattus norvegicus [9] = assay: The compound was tested for antihypertensive activity in spontaneously hypertensive rats after peroral administration, Activity value is <25 mmHg; type: functional; in short: as §1

| SMILES | Delta MAP (Rattus norvegicus [1]) [%] | Actvity (Rattus norvegicus [2]) [mmHg] | Activity (Rattus norvegicus [4]) [beats min-1] | other results |
| --- | --- | --- | --- | --- |
| Cc1ccc(OCC(O)CNC(C)(C)Cc2c[nH]c3ccccc23)c(C)c1 (configuration not stated) | 13 | 34 |  |  |
| Cc1cccc(C)c1OCC(O)CNC(C)(C)Cc1c[nH]c2ccccc12 (configuration not stated) | -4 |  |  | Actvity (Rattus norvegicus [3]): <25 mmHg |
| CC(C)(Cc1c[nH]c2ccccc12)NCC(O)COc1ccccc1[N+](=O)[O-] (configuration not stated) | -38 | <25 | 106 |  |
| CC(C)(Cc1c[nH]c2ccccc12)NCC(O)COc1ccccc1-c1ccccc1 (configuration not stated) | 12 |  |  | Actvity (Rattus norvegicus [3]): <25 mmHg |
| Cc1ccccc1OCC(O)CNC(C)(C)Cc1c[nH]c2ccccc12 (configuration not stated) | -18 | 34 | 100 |  |
| CC(C)(Cc1c[nH]c2ccccc12)NCC(O)COc1ccccc1C1CCCCC1 (configuration not stated) | 18 | <25 |  |  |
| Cc1cc(Cl)ccc1OCC(O)CNC(C)(C)Cc1c[nH]c2ccccc12 (configuration not stated) | 11 |  |  |  |
| CSc1ccccc1OCC(O)CNC(C)(C)Cc1c[nH]c2ccccc12 (configuration not stated) | -29 |  |  |  |
| CC(C)(Cc1c[nH]c2ccccc12)NCC(O)COc1ccccc1C(F)(F)F (configuration not stated) | -34 | 44 | 88 |  |
| Cc1cc(S(C)(=O)=O)ccc1OCC(O)CNC(C)(C)Cc1c[nH]c2ccccc12 (configuration not stated) | -8 | <25 |  |  |
| CC(C)(Cc1c[nH]c2ccccc12)NCC(O)COc1ccccc1 (configuration not stated) | -26 | <25 | 141 |  |
| CC(C)(Cc1c[nH]c2ccccc12)NCC(O)COc1ccccc1C#N (configuration not stated) [BUCINDOLOL] | -26 | 45 | 77 | inhibition [5]: 71% |
| CCC(C)c1ccccc1OCC(O)CNC(C)(C)Cc1c[nH]c2ccccc12 (configuration not stated) | 22 |  | -8 | Actvity (Rattus norvegicus [3]): <25 mmHg |
| CC(C)(Cc1c[nH]c2ccccc12)NCC(O)COc1ccccc1N (configuration not stated) | -11 | 44 | 105 |  |
| Cc1cccc(OCC(O)CNC(C)(C)Cc2c[nH]c3ccccc23)c1C (configuration not stated) | 8 |  |  | inhibition [6]: 79%; Actvity (Rattus norvegicus [7]): 44 mmHg |
| CC(C)NCC(O)COc1cccc2[nH]ccc12 (configuration not stated) [PINDOLOL] | -32 |  | 120 | Actvity (Rattus norvegicus [8]): <25 mmHg |
| CC(C)(Cc1c[nH]c2ccccc12)NCC(O)COc1ccccc1C(N)=O (configuration not stated) | -25 | 44 | 74 |  |
| CC(C)(Cc1c[nH]c2ccccc12)NCC(O)COc1ccccc1F (configuration not stated) | -33 |  |  | Actvity (Rattus norvegicus [9]): <25 mmHg; inhibition [6]: 58% |
| CC(C)NCC(O)COc1cccc2ccccc12 (configuration not stated) [PROPRANOLOL] |  | <25 |  |  |
